The species entered for assay [1] is Homo sapiens. Briefly: Cytotoxicity against human SHG44 at 50 uM after 24 hrs by cell counting kit-8 assay. It counts as functional. The essentials: (§1)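 SHG-44 glioblastoma cells were maintained in DMEM with 10% FBS and penicillin/streptomycin at 37 °C under 5% CO2. They were seeded at 5000/well in DMEM with 1% FBS and grown overnight, then exposed for 24 h to compound (0.1–100 μM) or 0.1% DMSO vehicle. CCK-8 was added for 2 h at 37 °C and A450 read. Results were from triplicates, expressed as % of vehicle.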
(Tetrazolium assays rely on reduction of a dye to a coloured formazan, in cell work by metabolically active cells.)

Assay [2] in a line: Growth inhibition of human SHG44 at 10 uM after 24 hrs by cell counting kit-8 assay. It counts as functional. The conditions noted are these: SHG-44, 24 h, read-out: GI. The procedure, abridged: as §1
Assay [3] can be described thus: Antiproliferative activity against human SHG44 cells after 24 hrs by cell counting kit-8 assay. To be noted: SHG-44, 24 h. The assay is classed as functional, cell-based. The essentials:
as §1

Assay [4] deals with SHG44. Briefly: Antiproliferative activity against human SHG44 cells at 0.1 to 100 uM after 24 hrs by cell counting kit-8 assay. The assay is classed as functional, cell-based. The procedure, abridged:
as §1

Calls of active or inactive are those of the source. The calls are words filed in the database; no cut-off is given here.

In the case of `CCCCCCCCC[C@H](O)[C@@H](C)N`, the outcome in assay [1] was Active.
Broadly, the IC50 is the concentration at which inhibition is half-maximal. Take `CCCCCCCCCCC[C@@H](O)[C@H](C)N` [XETOAMINOL C]: the result in assay [1] was Active. In assay [2], the inhibition of growth at 10 µM came to 100%. Besides, in assay [3], the IC50 amounted to 4.5 µM.
In the case of `CCC/C=C\CCCC[C@H](O)[C@@H](C)N`, in assay [4], the outcome was inactive. Also, in assay [1], the result was Active.
In the same order, the values of `CC(C)CCCCCCC[C@H](O)[C@@H](C)N` are “inactive” and “Active”.
Turning to `CCCCCCCCC[C@H](O)[C@H](N)CO`, the result in assay [1] was Active. Also, in assay [2], the inhibition of growth at 10 µM came to 60%. The IC50 in assay [3] was 4.41 µM.
In the same order, the values of `CCCCCCCCC[C@@H](O)[C@H](C)N` are “Active”, 80% and 7.96 µM.

The record behind these values is ChEMBL document CHEMBL1833911, “Diastereoselective synthesis and bioactivity of long-chain anti-2-amino-3-alkanols” (Eur J Med Chem, 2011).
